Measured values: ChEMBL document CHEMBL4373711, “Development of 3,5-Dinitrophenyl-Containing 1,2,4-Triazoles and Their Trifluoromethyl Analogues as Highly Efficient Antitubercular Agents Inhibiting Decaprenylphosphoryl-β-d-ribofuranose 2'-Oxidase” (J Med Chem, 2019)
Converted amounts (≈) assume the structure as drawn. The source made the active and inactive calls. No cut-off for these calls is given here.

How the values were obtained:
[1] = system: Mycobacterium tuberculosis; assay: Antimycobacterial activity against Mycobacterium tuberculosis H37Rv CNCTC My 331/88 after 14 days; type: functional; conditions: H37Rv CNCTC My 331/88, 336 h
Procedure, shortened: (§1)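 M. tuberculosis strains (H37Rv and clinical MDR/XDR isolates) tested by microdilution in Šula's semisynthetic medium. Compounds were dissolved in DMSO and tested at 32 to 0.03 µM in twofold steps. Inoculum was a 1.0 McFarland suspension diluted 10-3. Plates were incubated at 37 °C and read at 14 and 21 days.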

[2] = system: Mycobacterium tuberculosis; assay: Antimycobacterial activity against Mycobacterium tuberculosis H37Rv CNCTC My 331/88 after 21 days; type: functional; conditions: H37Rv CNCTC My 331/88, 504 h; procedure, shortened: as §1
Mycobacterium avium [3] = assay: Antimycobacterial activity against Mycobacterium avium CNCTC My 330/88 after 14 days; type: functional; conditions: CNCTC My 330/88, 336 h
Procedure, shortened: (§2)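 M. avium was tested by microdilution in Šula's semisynthetic medium, with compounds dissolved in DMSO and serially diluted from 1000 down to 1. Inoculum was a 1.0 McFarland suspension diluted 10-5. Plates were incubated at 37 °C and read at 14 and 21 days. […] Isoniazid and rifampicin served as standards.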

Mycobacterium avium [4] = assay: Antimycobacterial activity against Mycobacterium avium CNCTC My 330/88 after 21 days; type: functional; conditions: CNCTC My 330/88, 504 h; procedure, shortened: as §2
Mycobacterium kansasii [5] = assay: Antimycobacterial activity against Mycobacterium kansasii CNCTC My 235/80 after 7 days; type: functional; conditions: CNCTC My 235/80, 168 h
Procedure, shortened: (§3)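 Microdilution in Šula's semisynthetic medium; compounds in DMSO at 32–0.03 µM. Inoculum from 1.0 McFarland suspension diluted 10-4. […] Isoniazid and rifampicin as reference drugs.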

Mycobacterium kansasii [6] = assay: Antimycobacterial activity against Mycobacterium kansasii CNCTC My 235/80 after 14 days; type: functional; conditions: CNCTC My 235/80, 336 h; procedure, shortened: as §3
Mycobacterium kansasii [7] = assay: Antimycobacterial activity against Mycobacterium kansasii CNCTC My 235/80 after 21 days; type: functional; conditions: CNCTC My 235/80, 504 h; procedure, shortened: as §3
Mycobacterium kansasii [8] = assay: Antimycobacterial activity against Mycobacterium kansasii 6509/96 after 7 days; type: functional; conditions: 6509/96, 168 h; procedure, shortened: as §3
Mycobacterium kansasii [9] = assay: Antimycobacterial activity against Mycobacterium kansasii 6509/96 after 14 days; type: functional; conditions: 6509/96, 336 h; procedure, shortened: as §3
Mycobacterium kansasii [10] = assay: Antimycobacterial activity against Mycobacterium kansasii 6509/96 after 21 days; type: functional; conditions: 6509/96, 504 h; procedure, shortened: as §3
Staphylococcus aureus [11] = assay: Antibacterial activity against Staphylococcus aureus subsp. aureus ATCC 29213 CCM 4223 at highest concentration measured after 24 to 48 hrs by alamar blue dye based broth microdilution assay; type: functional, organism-based
Staphylococcus aureus [12] = assay: Antibacterial activity against methicillin-resistant Staphylococcus aureus subsp. aureus ATCC 43300 CCM 4750 at highest concentration measured after 24 to 48 hrs by alamar blue dye based broth microdilution assay; type: functional, organism-based
[13] = system: Staphylococcus epidermidis; assay: Antibacterial activity against Staphylococcus epidermidis at highest concentration measured after 24 to 48 hrs by alamar blue dye based broth microdilution assay; type: functional, organism-based
Enterococcus faecalis = assay: Antibacterial activity against Enterococcus faecalis ATCC 29212 CCM 4224 at highest concentration measured after 24 to 48 hrs by alamar blue dye based broth microdilution assay; type: functional, organism-based
Escherichia coli = assay: Antibacterial activity against Escherichia coli ATCC 25922 CCM 3954 at highest concentration measured after 24 to 48 hrs by alamar blue dye based broth microdilution assay; type: functional, organism-based
Klebsiella pneumoniae = assay: Antibacterial activity against Klebsiella pneumoniae at highest concentration measured after 24 to 48 hrs by alamar blue dye based broth microdilution assay; type: functional, organism-based
Serratia marcescens = assay: Antibacterial activity against Serratia marcescens at highest concentration measured after 24 to 48 hrs by alamar blue dye based broth microdilution assay; type: functional, organism-based
Pseudomonas aeruginosa = assay: Antibacterial activity against Pseudomonas aeruginosa ATCC 27853 CCM 3955 at highest concentration measured after 24 to 48 hrs by alamar blue dye based broth microdilution assay; type: functional, organism-based
Candida albicans = assay: Antifungal activity against Candida albicans ATCC 24433 CCM 8320 at highest concentration measured after 24 to 48 hrs by alamar blue dye based broth microdilution assay; type: functional, organism-based
Pichia kudriavzevii = assay: Antifungal activity against Candida krusei ATCC 6258 CCM8271 at highest concentration measured after 24 to 48 hrs by alamar blue dye based broth microdilution assay; type: functional, organism-based
Candida parapsilosis = assay: Antifungal activity against Candida parapsilosis ATCC 22019 CCM 8260 at highest concentration measured after 24 to 48 hrs by alamar blue dye based broth microdilution assay; type: functional, organism-based
Candida tropicalis = assay: Antifungal activity against Candida tropicalis ATCC 750 CCM 8264 at highest concentration measured after 24 to 48 hrs by alamar blue dye based broth microdilution assay; type: functional, organism-based
Aspergillus fumigatus = assay: Antifungal activity against Aspergillus fumigatus ATCC 204305 at highest concentration measured after 24 to 48 hrs by alamar blue dye based broth microdilution assay; type: functional, organism-based
Aspergillus flavus = assay: Antifungal activity against Aspergillus flavus CCM 8363 at highest concentration measured after 24 to 48 hrs by alamar blue dye based broth microdilution assay; type: functional, organism-based
Lichtheimia corymbifera = assay: Antifungal activity against Lichtheimia corymbifera CCM 8077 at highest concentration measured after 24 to 48 hrs by alamar blue dye based broth microdilution assay; type: functional, organism-based
[14] = system: Trichophyton interdigitale; assay: Antifungal activity against Trichophyton interdigitale ATCC 9533 CCM 8377 at highest concentration measured after 72 to 120 hrs by alamar blue dye based broth microdilution assay; type: functional
HepG2 = assay: Cytotoxicity against human HepG2 cells assessed as reduction in cell viability after 48 hrs by CellTiter 96 aqueous one solution assay; type: cell-based; conditions: HepG2, 48 h
[15] = Cytotoxicity against human HepG2 cells assessed as cell viability at 30 uM after 48 hrs by CellTiter 96 aqueous one solution assay relative to control; type: cell-based; conditions: read-out: Activity
Procedure, shortened: (§4)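 HepG2 (DMEM, 10% FBS, 1 mM pyruvate) or A431 (DMEM, 10% FBS) seeded 10,000 cells/well, 24 h at 37 °C, 5% CO2, then 30 µM compound for 48 h. MTS reagent 60 min, absorbance 490 nm, background subtracted; 0.1% DMSO vehicle = 100%, 10% SDS = 0% viability.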

A-431 = assay: Cytotoxicity against human A431 cells assessed as reduction in cell viability after 48 hrs by CellTiter 96 aqueous one solution assay; type: cell-based; conditions: A-431, 48 h
[16] = Cytotoxicity against human A431 cells assessed as cell viability at 30 uM after 48 hrs by CellTiter 96 aqueous one solution assay relative to control; type: cell-based, A-431; conditions: read-out: Activity; procedure, shortened: as §4

| Compound | MIC99 [1] [µM] | MIC99 [2] [µM] | MIC99 (Mycobacterium avium [3]) [µM] | MIC99 (Mycobacterium avium [4]) [µM] | MIC99 (Mycobacterium kansasii [5]) [µM] | MIC99 (Mycobacterium kansasii [6]) [µM] | MIC99 (Mycobacterium kansasii [7]) [µM] | MIC99 (Mycobacterium kansasii [8]) [µM] | MIC99 (Mycobacterium kansasii [9]) [µM] | MIC99 (Mycobacterium kansasii [10]) [µM] | Activity (Staphylococcus aureus [11]) | Activity (Staphylococcus aureus [12]) | Activity [13] | Activity (Enterococcus faecalis) | Activity (Escherichia coli) | Activity (Klebsiella pneumoniae) | Activity (Serratia marcescens) | Activity (Pseudomonas aeruginosa) | Activity (Candida albicans) | Activity (Pichia kudriavzevii) | further results |
| --- | --- | --- | --- | --- | --- | --- | --- | --- | --- | --- | --- | --- | --- | --- | --- | --- | --- | --- | --- | --- | --- |
| CCCCCCn1c(SCc2ccccc2)nnc1-c1cc([N+](=O)[O-])cc([N+](=O)[O-])c1 | 1 (≈ 0.442 µg/mL) | 1 (≈ 0.442 µg/mL) | 250 (≈ 110 µg/mL) | 250 (≈ 110 µg/mL) | 1 (≈ 0.442 µg/mL) | 1 (≈ 0.442 µg/mL) | 1 (≈ 0.442 µg/mL) | 1 (≈ 0.442 µg/mL) | 1 (≈ 0.442 µg/mL) | 1 (≈ 0.442 µg/mL) | inactive | inactive | inactive | inactive | inactive | inactive | inactive | inactive | inactive | inactive | Activity (Candida parapsilosis): inactive; Activity (Candida tropicalis): inactive; Activity (Aspergillus fumigatus): inactive; Activity (Aspergillus flavus): inactive; Activity (Lichtheimia corymbifera): inactive; Activity [14]: inactive; IC50 (HepG2): > 30 µM; viability at 48 h, 30 µM [15]: 102%; IC50 (A-431): > 30 µM; viability at 48 h, 30 µM [16]: 98% |
| O=[N+]([O-])c1cc(CSc2nnc(-c3ccc(Cl)cc3)n2Cc2ccccc2)cc(C(F)(F)F)c1 | 32 (≈ 16.2 µg/mL) | > 32 | 250 (≈ 126 µg/mL) | 250 (≈ 126 µg/mL) | 32 (≈ 16.2 µg/mL) | > 32 | > 32 | > 32 | > 32 | > 32 | inactive | inactive | inactive | inactive | inactive | inactive | inactive | inactive | inactive | inactive | Activity (Candida parapsilosis): inactive; Activity (Candida tropicalis): inactive; Activity (Aspergillus fumigatus): inactive; Activity (Aspergillus flavus): inactive; Activity (Lichtheimia corymbifera): inactive; Activity [14]: inactive; IC50 (HepG2): > 30 µM; viability at 48 h, 30 µM [15]: 107%; IC50 (A-431): > 30 µM; viability at 48 h, 30 µM [16]: 73% |
| O=[N+]([O-])c1cc(CSc2nnc(-c3ccccc3)n2C2CCCCC2)cc([N+](=O)[O-])c1 | 1 (≈ 0.439 µg/mL) | 2 (≈ 0.879 µg/mL) | 250 (≈ 110 µg/mL) | 250 (≈ 110 µg/mL) | 1 (≈ 0.439 µg/mL) | 2 (≈ 0.879 µg/mL) | 4 (≈ 1.76 µg/mL) | 1 (≈ 0.439 µg/mL) | 2 (≈ 0.879 µg/mL) | 4 (≈ 1.76 µg/mL) | inactive | inactive | inactive | inactive | inactive | inactive | inactive | inactive | inactive | inactive | Activity (Candida parapsilosis): inactive; Activity (Candida tropicalis): inactive; Activity (Aspergillus fumigatus): inactive; Activity (Aspergillus flavus): inactive; Activity (Lichtheimia corymbifera): inactive; Activity [14]: inactive; IC50 (HepG2): > 30 µM; viability at 48 h, 30 µM [15]: 87%; IC50 (A-431): > 30 µM; viability at 48 h, 30 µM [16]: 131% |
| O=[N+]([O-])c1cc(CSc2nnc(-c3ccc(Cl)cc3)n2Cc2ccccc2)cc([N+](=O)[O-])c1 | 4 (≈ 1.93 µg/mL) | 4 (≈ 1.93 µg/mL) | 250 (≈ 120 µg/mL) | 250 (≈ 120 µg/mL) | 4 (≈ 1.93 µg/mL) | 8 (≈ 3.86 µg/mL) | 8 (≈ 3.86 µg/mL) | 8 (≈ 3.86 µg/mL) | 8 (≈ 3.86 µg/mL) | 8 (≈ 3.86 µg/mL) | inactive | inactive | inactive | inactive | inactive | inactive | inactive | inactive | inactive | inactive | Activity (Candida parapsilosis): inactive; Activity (Candida tropicalis): inactive; Activity (Aspergillus fumigatus): inactive; Activity (Aspergillus flavus): inactive; Activity (Lichtheimia corymbifera): inactive; Activity [14]: inactive; IC50 (HepG2): > 30 µM; viability at 48 h, 30 µM [15]: 104%; IC50 (A-431): > 30 µM; viability at 48 h, 30 µM [16]: 73% |
| O=[N+]([O-])c1cc(CSc2nnc(-c3ccccc3)n2-c2ccc(Cl)c(Cl)c2)cc([N+](=O)[O-])c1 | 1 (≈ 0.502 µg/mL) | 2 (≈ 1 µg/mL) | 125 (≈ 62.8 µg/mL) | 125 (≈ 62.8 µg/mL) | 0.5 (≈ 0.251 µg/mL) | 1 (≈ 0.502 µg/mL) | 2 (≈ 1 µg/mL) | 0.5 (≈ 0.251 µg/mL) | 1 (≈ 0.502 µg/mL) | 2 (≈ 1 µg/mL) | inactive | inactive | inactive | inactive | inactive | inactive | inactive | inactive | inactive | inactive | Activity (Candida parapsilosis): inactive; Activity (Candida tropicalis): inactive; Activity (Aspergillus fumigatus): inactive; Activity (Aspergillus flavus): inactive; Activity (Lichtheimia corymbifera): inactive; Activity [14]: inactive; IC50 (HepG2): > 30 µM; viability at 48 h, 30 µM [15]: 134%; IC50 (A-431): > 30 µM; viability at 48 h, 30 µM [16]: 136% |
| COc1ccc(CSc2nnc(-c3cc([N+](=O)[O-])cc([N+](=O)[O-])c3)n2C)cc1 | 0.25 (≈ 0.1 µg/mL) | 0.5 (≈ 0.201 µg/mL) | 16 (≈ 6.42 µg/mL) | 16 (≈ 6.42 µg/mL) | 1 (≈ 0.401 µg/mL) | 2 (≈ 0.803 µg/mL) | 4 (≈ 1.61 µg/mL) | 2 (≈ 0.803 µg/mL) | 2 (≈ 0.803 µg/mL) | 2 (≈ 0.803 µg/mL) | inactive | inactive | inactive | inactive | inactive | inactive | inactive | inactive | inactive | inactive | Activity (Candida parapsilosis): inactive; Activity (Candida tropicalis): inactive; Activity (Aspergillus fumigatus): inactive; Activity (Aspergillus flavus): inactive; Activity (Lichtheimia corymbifera): inactive; Activity [14]: inactive; IC50 (HepG2): > 30 µM; viability at 48 h, 30 µM [15]: 107%; IC50 (A-431): > 30 µM; viability at 48 h, 30 µM [16]: 104% |
